The RNAGym collection of RNA variant scans (doi:10.1126/science.aae0568)
Variants at the floor of the assay were thinned out.

B1: tRNA (parent)
chain: GUUCCGUUGGCGUAAUGGUAACGCGUCUCCCUCCUAAGGAGAAGACUGCGGGUUCGAGUCCCGUACGGAACG

Variants of: B1
Assay: yeast fitness relative to wild type (ratio to wild type); higher = fitter; tRNA-Arg(CCU), competitive growth, 37 C, YPD
Method in brief: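 Amplicons of the tRNA-Arg(CCU) gene were sequenced, 100-nucleotide paired-end, from the start population and from each end population of a pooled yeast competition. The competition, in six parallel replicates, lasted 24 hours in YPD at 37°C. Fitness relative to wild type was calculated from changes in genotype frequencies. Genotypes had to have ≥ 100 starting reads, and estimates < 0.5 were set to 0.5.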

Going from GUUCCGUUGGCGUAAUGGUAACGCGUCUCCCCCCUAACGACAAGACUGCGGGUUCGAGUCCCGUGCGGAACG [U32C G38C G41C A65G] to GUUCCGUUGGCGUAAUGGUAACGCGUCUCCCCCCUAAGGAGAAGAGUGCGGGUUCGAGUCCCGUACGGAACG [U32C C46G], the yeast fitness rises from ≤ 0.5 to 0.865.

First: GUUCCGUUGGCGUAAUGGUAACGCGUCUCCCCCAUAAGGCGAAGACUGCGGGUCCGAGUCCCGUAUGGAACG [U32C C34A A40C U54C C66U]
Second: GUUCCGUUGGCGUAAUGGUAACGCGUCUCCCCCCUAAGGAGAAGACUGCGGGCUCGAGUCCCGUACGGAACG [U32C U53C]
The yeast fitness of the first is lower: 0.534 for the first, 0.766 for the second.

First: GUUCCGUUGGCGUAAUGGUAACGCGUCUCCCCCCUAAGGAGAAGACUGCGGGAUCGAGUCCCGUACGGAACG [U32C U53A]
Second: GUUCCGUUGGCGUAAUGGUAACGCGUCUCCCCCCUAAGGAGAAGACUGCGGGUUCGAGUGCGGUACGGAACG [U32C C60G C62G]
The yeast fitness of the first is higher: 0.691 for the first, ≤ 0.5 for the second.

Compared with GUUCCGUUGGCGUAAUGGUAACGCGUCUCCCCCAUAUGGAGAAGAUUGCGGGUUCGAGUCCCGUACGGAACG [U32C C34A A37U C46U], GUUCCGUUGGCGUAAUGGUAACGCGUCUCCCCUCUAAGGAGAAGACUGCGGGUUCGAGUCCCGUACGGAGCG [U32C C33U A70G] is higher in yeast fitness: ≤ 0.5 for the first, 0.681 for the second.

Going from GUUCCGUUGGCGUAAUGGUAACGCGUCUCCCCCCUAAGGAGAAGACUGCGGGUUUGGGUCCCGUACGGAACG [U32C C55U A57G] to GUUCCGUUGGCGUAAUGGUAACGCGUCUCCCCCCUAAGGAGAAGACUGCAGGUUCGAGUCCCGUACGGAACG [U32C G50A], the yeast fitness rises from 0.555 to 1.02.

Compared with GUUCCGUUGGCGUAAUGGUAACGCGUCUCCCCCCUAAGGAGAAGAUUGCGCGUUCGAGUCCUGUACGGAACG [U32C C46U G51C C62U], GUUCCGUUGGCGUAAUGGUAACGCGUCUCCCCCCUAAGGAGAAGACUGCGGGUUCGCGUCCCGUACGGAACG [U32C A57C] is higher in yeast fitness: ≤ 0.5 for the first, 0.659 for the second.

First: GUUCCGUUGGCGUAAUGGUAACGCGUCUCCCCCCUAAGGAGAAGACUGCGGGUUCGUGUCCCGUACGGAACG [U32C A57U]
Second: GUUCCGUUGGCGUAAUGGUAACGCGUCUCCCCCCUAAGGAGAAGAGUGCGGGUUCGAGUCGCGUACGGAACG [U32C C46G C61G]
The yeast fitness of the first is higher: 0.813 for the first, 0.587 for the second.

Compared with GUUCCGUUGGCGUAAUGGUAACGCGUCUCCCCCCUAAGGAGAAAACUGCGGGUUCGAGUCCCGUACGGUACG [U32C G44A A69U], GUUCCGUUGGCGUAAUGGUAACGCGUCUCCCCCCUAAGGAGAAGACUGCGGGUUCGAGUCCCGUCCGGAACG [U32C A65C] is lower in yeast fitness: 1.05 for the first, 1.03 for the second.

Compared with GUUCCGUUGGCGUAAUGGUAACGCGUCUCCCCCCUAAGGAGAAGACUGCGGGUUCGAGUCCCGUUCGGAACG [U32C A65U], GUUCCGUUGGCGUAAUGGUAACGCGUCUCCCCCCUAAGGAGAAGACUGCGGGUUCGAGUCCCGUGCGGAACG [U32C A65G] is lower in yeast fitness: 0.957 for the first, 0.936 for the second.

First: GUUCCGUUGGCGUAAUGGUAACGCGUCUCCCCCCUAAGGAGAAGACUGCGGGUUCGAGUCCCGUAUGGAACG [U32C C66U]
Second: GUUCCGUUGGCGUAAUGGUAACGCGUCUCCCCCCUAAGGAGAAGACUGCGGGUUCGAGUCCCGUUCGUAACG [U32C A65U G68U]
The yeast fitness of the first is higher: 0.966 for the first, 0.622 for the second.

First: GUUCCGUUGGCGUAAUGGUAACGCGUCUCCCCCGUAAGGACAAGACUGCGGGUUCGAGUCCCGUACGGAACG [U32C C34G G41C]
Second: GUUCCGUUGGCGUAAUGGUAACGCGUCUCCCCCAUAAGGAGAAGACUGCGGGUUCGAGUCCCGUACGGAACG [U32C C34A]
The yeast fitness of the first is lower: ≤ 0.5 for the first, 0.729 for the second.

GUUCCGUUGGCGUAAUGGUAACGCGUCUCCCCCGUAAGGAGCAGACUGCGGGUUCGAGUCCCGUACGGAACG [U32C C34G A42C] and GUUCCGUUGGCGUAAUGGUAACGCGUCUCCCCCGUAAGGAGUAGACUGCGGGUUCGAGUCCCGUACGGAACG [U32C C34G A42U] cannot be ordered by yeast fitness: ≤ 0.5 for the first, ≤ 0.5 for the second.

Compared with GUUCCGUUGGCGUAAUGGUAACGCGUCUCCCCCCUAAGGAGAAGACUGUGGGUUCGCGUCCCGUACGGAACG [U32C C49U A57C], GUUCCGUUGGCGUAAUGGUAACGCGUCUCCCCCCUAACGAGAAGACUGCGGGUUCGAGUCCCGUACGGAACG [U32C G38C] is higher in yeast fitness: 0.654 for the first, 0.742 for the second.

First: GUUCCGUUGGCGUAAUGGUAACGCGUCUCCCCCCUAAGGAGAAGACUGCGGGUUCGAGUCCCGUAUGCAACG [U32C C66U G68C]
Second: GUUCCGUUGGCGUAAUGGUAACGCGUCUCCCCCCUAAGGAGAAGACUGCGGGUUCGAGUCCUGUAGGGAACG [U32C C62U C66G]
The yeast fitness of the first is higher: 0.554 for the first, ≤ 0.5 for the second.

Compared with GUUCCGUUGGCGUAAUGGUAACGCGUCUCCCCCCUAAGGAGAAGACUGCGGGUUCGAGUCCCGUACUGCACG [U32C G67U A69C], GUUCCGUUGGCGUAAUGGUAACGCGUCUCCCCUCUAAGGAGUAGACUGCGGGUUCGAGUCCCGUACGGAACG [U32C C33U A42U] is higher in yeast fitness: ≤ 0.5 for the first, 0.66 for the second.

Going from GUUCCGUUGGCGUAAUGGUAACGCGUCUCCCCCCUAAGGAGAAGACUGCGGGUUCGAGUCUCGUACGGAACG [U32C C61U] to GUUCCGUUGGCGUAAUGGUAACGCGUCUCCCCCCUAAGGAGAAGACUGCGGGUUCGAGUCGCGUACGGAACG [U32C C61G], the yeast fitness falls from 0.987 to 0.702.

First: GUUCCGUUGGCGUAAUGGUAACGCGUCUCCCCCUUAAGGAGAAGUCUGCGGGUUCGAGUCCCGUACGGAUCG [U32C C34U A45U A70U]
Second: GUUCCGUUGGCGUAAUGGUAACGCGUCUCCCCCCUAAGGAGAAAACUGCGGGUUCGAGUCGCGUACGGAACG [U32C G44A C61G]
The yeast fitness of the first is higher: 0.826 for the first, ≤ 0.5 for the second.

Going from GUUCCGUUGGCGUAAUGGUAACGCGUCUCCCCCCUAAGGAGAAGAGUGCGGGUUCGUGUCCCGUACGGAACG [U32C C46G A57U] to GUUCCGUUGGCGUAAUGGUAACGCGUCUCCCCCCUAAGGAGAAGAGUGCGGGUUCCAGUCCCGUACGGAACG [U32C C46G G56C], the yeast fitness falls from 0.673 to ≤ 0.5.

First: GUUCCGUUGGCGUAAUGGUAACGCGUCUCCCCCCUAAGGAGAAGACUGCGGGUUCGAGUCCCAUACGGAACG [U32C G63A]
Second: GUUCCGUUGGCGUAAUGGUAACGCGUCUCCCCCCUAAGGAGAAGACUGCGGGUUUGCGUCCCGUACAGAACG [U32C C55U A57C G67A]
The yeast fitness of the first is higher: 0.832 for the first, 0.638 for the second.
